Sampled rows, rich in hits. Any-hit rate of the full collection: about 2.3%.
SUMO1-SIM PPI = alters human SUMO1 binding to SIM partners. inhibition, % at 20 µM. AID 602429. P63165. 360,000 compounds, 0.33% hits. SUMO1 binding to a labelled peptide, TR-FRET, 1 h; in the data active means inhibition above about 37%
Target sequence (P63165 whole entry, looked up): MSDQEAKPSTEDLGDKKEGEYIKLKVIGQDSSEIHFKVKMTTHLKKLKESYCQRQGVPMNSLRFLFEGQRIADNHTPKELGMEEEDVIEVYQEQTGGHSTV
Scp1 inh = inhibitors of human Scp-1 phosphatase. Q9GZU7. Recombinant Scp1, phosphopeptide, malachite green phosphate absorbance. inhibition, % at 20 µM. 340,000 compounds, 0.88% hits. AID 493091;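 active means inhibition above about 50% at 20 µM, limit read from the data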
Target sequence (Q9GZU7 76-261 limits assumed): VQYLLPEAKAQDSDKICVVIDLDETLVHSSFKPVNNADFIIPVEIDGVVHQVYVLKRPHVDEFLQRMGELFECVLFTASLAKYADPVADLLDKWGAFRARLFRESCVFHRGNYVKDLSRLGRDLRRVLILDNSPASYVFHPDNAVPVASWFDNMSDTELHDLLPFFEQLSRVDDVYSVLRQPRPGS
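System: truncated SCP-1 phosphatase (76-261aa); medium: Tris acetate buffer pH 5.5 with MgCl2 and Tween-20; incubation: 45 min room-temperature reaction, 5 min colour, 30 min stabiliser; compound: single 20 µM dose, 1% DMSO; reagent: Phosphorylated 17-residue peptide substrate; read-out: % inhibition at 20 µM; technique: colorimetric free-phosphate detection, absorbance 630 nm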
Rpn11 block = blocks the human proteasome subunit Rpn11 | inhibition, % at 20 µM | O00487 | human 26S proteasome, Ub4-pepOG fluorescence polarization; 20S core pre-blocked with epoxomicin | 360,000 compounds, 0.59% hits;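 active means inhibition at 20 µM, scaled to each plate's controls, above about 33%, limit read from the data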
Target sequence (O00487 whole entry, looked up): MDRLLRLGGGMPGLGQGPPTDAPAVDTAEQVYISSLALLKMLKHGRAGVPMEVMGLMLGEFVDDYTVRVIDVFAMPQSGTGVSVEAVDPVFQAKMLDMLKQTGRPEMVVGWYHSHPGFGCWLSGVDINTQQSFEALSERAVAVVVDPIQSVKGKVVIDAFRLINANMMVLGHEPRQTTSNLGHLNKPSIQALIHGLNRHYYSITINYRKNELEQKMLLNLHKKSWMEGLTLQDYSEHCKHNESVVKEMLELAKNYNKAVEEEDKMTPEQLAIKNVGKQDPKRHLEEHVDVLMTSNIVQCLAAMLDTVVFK
STEP inh = blocks human striatal-enriched tyrosine phosphatase. 360,000 compounds, 0.25% hits. recombinant STEP, OMFP fluorogenic substrate, fluorescence. P54829. inhibition, % at 20 µM. AID 588621;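 active means inhibition at 20 µM, scaled per plate between control wells, above about 37%, limit read from the data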
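Assay system: isolated STEP enzyme / Timing: 20 min at room temperature, dark / Doses: 20 µM, 1% DMSO / Technique: fluorescence intensity, excitation 480 nm, emission 540 nm / Reagent: fluorogenic phosphatase substrate OMFP at 25 µM final / Measure: percent inhibition scaled to no-enzyme and uninhibited-enzyme controls, plate-pattern corrected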
DNMT1 block = inhibitors of human DNMT1; inhibition (reported as % activation of signal), % at 10 µM; DNMT1 molecular beacon, Hinp1I cleavage, fluorescence; P26358; AID 588458; 360,000 compounds, 0.83% hits; in the data active means inhibition above about 50%
LMPTP block = blocks human LMPTP phosphatase | P24666 | recombinant LMPTP-A, OMFP fluorogenic substrate, fluorescence intensity | inhibition, % at 20 µM | 360,000 compounds, 0.22% hits;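 active means compounds that cut the enzyme signal by at least half of the control window in the single-dose screen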
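Assay system: LMPTP-A, protein tyrosine phosphatase of low molecular weight / Medium: pH 6.0 Bis-Tris buffer with DTT and Triton X-100 / Schedule: 50 min enzyme reaction at room temperature, protected from light / Measured by: endpoint fluorescence intensity from OMFP dephosphorylation / Read-out basis: % inhibition relative to no-enzyme and uninhibited control wells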
DNMT1 inh conf = DNMT1 inhibition confirmation, single concentration | shares compounds with DNMT1 block | DNMT1 molecular beacon HinP1I cleavage, fluorescence | inhibition, % at 10 µM | 2,300 compounds, 8% hits | AID 602385;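 active means average inhibition of at least 30% in the single-concentration confirmation test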
Beacon interf = counter-screen for DNMT1 inhibitors: spectral interference. shares compounds with DNMT1 block. DNMT1 molecular beacon spectral interference counterscreen, fluorescence 485/520. activation (fluorescence interference), % at 10 µM. 2,300 compounds, 1% hits. AID 602387;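 active means activation of at least 30% at 10 µM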;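 further: DNMT1 catalytic domain with a HinP1I cleavage step and a FAM/dabcyl DNA beacon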
Hits are given with their value; – = inactive; · = not tested or not shown.

SMILES	SUMO1-SIM PPI	Scp1 inh	Rpn11 block	STEP inh	DNMT1 block	LMPTP block	DNMT1 inh conf	Beacon interf
O=C1C(=Cc2ccco2)CCCC1=Cc1ccco1	–	66	·	–	100	–	–	–
CC1CCN(c2cc(N3CCN(C(=O)c4ccc(F)c(F)c4)CC3)c([N+](=O)[O-])cc2F)CC1	–	–	–	–	–	–	·	·
C=CCOc1ccc(/C=N/NC(=O)C(C)Sc2ccccn2)cc1OC (stereo unspecified)	–	–	–	–	–	–	·	·
CC12CN(NC(=O)c3ccccc3F)C3(C#N)CC1CCC23C (stereo unspecified)	–	–	–	–	–	–	·	·
Cc1cccc(N2CCN(C(=O)c3ccc4c(c3)NC(=O)C(CSCc3cccc(F)c3)N4)CC2C)c1 (stereo unspecified)	–	–	·	–	–	–	·	·
CCNC(=O)c1c(NC(=O)c2cc(-c3cc(C)ccc3O)n[nH]2)sc2c1CCCC2	–	–	–	–	76.0	–	–	–
CSc1ccc(Cl)c(C(=O)N2CCOc3ccccc32)c1	–	–	–	–	–	–	·	·
COc1ccc(S(=O)(=O)Nc2ccc(S(=O)(=O)Nc3cc(C)nc(C)n3)cc2)cc1OC	–	–	–	–	75.7	–	–	–
COC(=O)c1sccc1NC(=O)Cc1ccc(OC)cc1	–	–	–	–	92	–	–	–
O=S(=O)(CCc1ccncc1)C1Cc2cccc3cccc1c23 (stereo unspecified)	–	–	–	–	–	–	·	·
COC(=O)c1ccc(/C=N/Nc2nc3ccccc3[nH]2)cc1	–	–	–	–	–	–	·	·
Cc1ccc2nc(NC(=O)C3CCN(S(=O)(=O)c4cc([N+](=O)[O-])ccc4Cl)CC3)sc2c1	–	63.7	–	–	60.4	–	–	–
CC(C)(C)S(=O)N1Cc2cc(C(=O)O)nc(-c3cccc(-c4cc5ccccc5o4)c3)c2[C@H]1CCO (stereo partly specified)	–	·	–	–	–	–	·	·
CCC(C)n1c(NC(=O)c2ccccc2)c(C#N)c2nc3ccccc3nc21 (stereo unspecified)	43.0	–	·	–	73.3	–	–	–
Cc1ccccc1CNc1ccc(C(CC(N)=O)NC(=O)c2ccc(Br)cc2)cc1[N+](=O)[O-] (stereo unspecified)	–	–	–	–	61	–	–	–
O=C(CCc1nc2ccccc2c(=O)[nH]1)Nc1nnc(SCc2ccc(F)cc2)s1	–	–	–	–	63.5	–	–	77.0
Cc1ccc(C(=O)COc2ccc3c(C)cc(=O)oc3c2)cc1	–	–	–	–	–	–	·	·
COc1cccc(N2CCN(CC(=O)NC(=O)NCc3ccco3)CC2)c1	–	–	–	–	50	–	–	–
c1ccc(-c2nc(-c3ccco3)n3ccccc23)cc1	–	–	–	–	57.4	–	–	–
CC(C)(CC(=O)O)CC(=O)Nc1cc(C(F)(F)F)cc(C(F)(F)F)c1	–	–	–	–	–	–	·	·
N=C1/C(=C\c2coc3ccccc3c2=O)C(=O)N=C2SC(c3ccncc3)=NN12	–	–	·	–	–	–	·	·
NC(=O)CC(NC(=O)Cc1ccc(Br)cc1)c1ccc(NCCc2ccc(F)cc2)c([N+](=O)[O-])c1 (stereo unspecified)	–	–	–	–	53	–	–	–
Cc1ccc(/C=C/C(=O)Nc2nccs2)o1	–	–	–	–	–	–	·	·
COC(=O)c1ccccc1S(=O)(=O)NNC(=O)c1nn(C)c(=O)c2ccccc12	–	–	–	–	53.4	–	–	–
NC(=O)CC(NC(=O)Cc1ccc(Br)cc1)c1ccc(N2CCC(Br)CC2)c([N+](=O)[O-])c1 (stereo unspecified)	–	–	–	–	77	–	–	–
SMILES	SUMO1-SIM PPI	Scp1 inh	Rpn11 block	STEP inh	DNMT1 block	LMPTP block	DNMT1 inh conf	Beacon interf
N#Cc1ccc(CSc2nnc(NC(=O)CCc3nc4ccccc4c(=O)[nH]3)s2)cc1	–	–	–	–	67.8	–	–	–
CC(=O)OCCn1c2nc(=O)[nH]c(=O)c-2nc2cc(C)c(C)cc21	–	–	–	–	192	–	140	134
O=C(c1cc(C2CC2)nn1-c1ccccc1)N1CCN(c2ccc(O)cc2)CC1	–	–	–	–	–	–	·	·
CCOc1cc(OCC)cc(C(=O)NCc2ccco2)c1	–	–	–	–	–	–	·	·
O=C(COC(=O)/C=C/c1cccc(C(F)(F)F)c1)NC(c1ccccc1)c1ccccc1	–	–	–	–	56	–	–	–
NC(=O)CC(NC(=O)Cc1ccc(Br)cc1)c1ccc(N2CCC(N3CCCC3)CC2)c([N+](=O)[O-])c1 (stereo unspecified)	–	–	–	–	–	–	·	·
CC(=O)c1ccc(N=Cc2c(O)n(-c3cc(Cl)ccc3N3CCOCC3)c(=O)c3ccccc23)cc1	–	–	–	–	86.2	–	–	–
CN1CCN(c2ccc(C(CC(N)=O)NC(=O)Cc3ccc(Br)cc3)cc2[N+](=O)[O-])CC1 (stereo unspecified)	–	–	–	–	–	–	·	·
COc1ccc(-n2c(=S)[nH]c3cc(C(=O)N4CCN(c5ccccc5)CC4)ccc3c2=O)c(OC)c1	–	–	–	–	–	–	·	·
COc1ccc(NC(=O)Nc2ccc3c(c2)OCO3)c(C)c1	–	–	–	–	–	–	·	·
CCCn1c(=O)[nH]c(=O)c2c(C(=O)OCC)cc(-c3cccs3)nc21	–	–	–	–	–	–	·	·
CC(=O)Oc1oc(-c2ccccc2)nc1C=Nc1ccc(N(C)C)cc1	–	–	–	–	–	–	·	·
O=[N+]([O-])c1ccc(/C=N/Nc2nc(N3CCCCCC3)nc(N3CCCCCC3)n2)o1	–	–	–	–	66	–	–	–
CCNc1ccc(Br)cc(C(=O)/C=C/c2ccccc2Cl)c1=O	–	–	–	–	76.9	–	–	–
COc1ccccc1N=Nc1nc(-c2ccccc2)c(-c2ccccc2)[nH]1	–	–	–	–	–	–	·	·
